Assay [1] is described as follows: Displacement of [3H]DTG from sigma2 receptor in guinea pig brain membrane after 120 mins by liquid scintillation counting analysis. Format: cell membranes, Cavia porcellus. Summed up:
(§1)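 Guinea pig brain membranes with 3 nM [3H]DTG (Kd 11 nM) plus 400 nM (+)-SKF10,047 to mask sigma1 sites. Nonspecific binding with 5 µM DTG. 50 mM Tris-HCl pH 8.0, 120 min at room temperature. Filtration, scintillation counting, Ki computed; three determinations. Ratio taken from sigma2 and sigma1 Ki values.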

For a further assay, the species on record is Cavia porcellus. The assay can be described thus: Selectivity ratio of Ki for guinea pig sigma2 receptor to Ki for guinea pig sigma1 receptor. Summed up: as §1
The target of assay [2] is Sigma non-opioid intracellular receptor 1 (Cavia porcellus, UniProt Q60492). Put plainly: Displacement of [3H]-(+)-pentazocine from sigma1 receptor in guinea pig brain membrane after 150 mins by liquid scintillation counting analysis. The class given is cell membranes. (Loss of bound radioactivity is the signal in a displacement assay; it reports binding, not function.)
Sequence of Sigma non-opioid intracellular receptor 1 (Q60492 whole entry): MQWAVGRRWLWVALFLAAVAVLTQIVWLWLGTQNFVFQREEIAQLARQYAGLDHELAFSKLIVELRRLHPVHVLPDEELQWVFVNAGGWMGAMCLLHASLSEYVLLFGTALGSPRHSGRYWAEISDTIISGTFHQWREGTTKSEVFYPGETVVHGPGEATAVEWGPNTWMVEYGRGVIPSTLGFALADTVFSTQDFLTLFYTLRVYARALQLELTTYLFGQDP

The species entered for assay [3] is Rattus norvegicus. Put plainly: Antioxidant activity in rat brain mitochondria assessed as restoration of Ca2+/phosphate induced sulfhydryl group oxidation at 3 mM after 15 mins by mitochondrial thiol oxidation assay. Format: functional. Summed up: (§2)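 After 15 min under swelling conditions (1 mg/ml; Ca2+ 50 µM liver, 100 µM brain; succinate/rotenone, 1 mM phosphate, 20 °C), mitochondria were pelleted and solubilized in pH 8.3 EDTA/Tris/1% SDS with DTNB. Thiols read at 412 nm and given as percent reduced SH groups. Five independent experiments; ANOVA and Student's t-test.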

The species named for assay [4] is Rattus norvegicus. The assay can be described thus: Antioxidant activity in rat brain mitochondria assessed as inhibition of Ca2+/phosphate induced mitochondrial swelling by spectrophotometry. The class given is functional.
Assay [5] is filed under the species Rattus norvegicus. The assay can be described thus: Antioxidant activity in rat liver mitochondria assessed as restoration of Ca2+/phosphate induced sulfhydryl group oxidation at 3 mM after 15 mins by mitochondrial thiol oxidation assay. The class given is functional. Summed up:
as §2

The species named for assay [6] is Rattus norvegicus. The assay can be described thus: Antioxidant activity in rat liver mitochondria assessed as inhibition of Ca2+/phosphate induced mitochondrial swelling at 50 uM by spectrophotometry. The class given is functional. Put shortly: (§3)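 Mitochondria from rat liver (50 µM Ca2+) or cerebral cortex (Ficoll-purified; 100 µM Ca2+) at 1 mg protein/ml, 20 °C, in 200 mM sucrose, 10 mM HEPES pH 7.4, 5 mM succinate, 1 mM phosphate, 1.25 µM rotenone. Swelling followed as fall in apparent absorbance at 540 nm. Five runs.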

Assay [7] has as its system Rattus norvegicus. Put plainly: Reduction of (-)-U50488H-induced basal tail flick latency in Sprague-Dawley rat at 1 mg/kg, sc after 30 to 90 mins by radiant heat tail flick test. Further details: dose 1 mg/kg. The class given is functional, organism-based. Summed up: (§4)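 Male Sprague-Dawley rats (180-200 g), habituated the day before; radiant heat (infrared) aimed at lower third of tail, 25±1 °C. Basal latency 3-4 s, mean of three readings at 5 min intervals; 10 s cut-off. Drugs sc; tail-flick latency read 30, 45, 60, 75 and 90 min after injection. n=8-10, mean ± SD, two-way ANOVA with Duncan post-hoc.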

For assay [8], the species on record is Rattus norvegicus. Put plainly: Antioxidant activity in rat brain mitochondria assessed as restoration of Ca2+/phosphate induced sulfhydryl group oxidation at 50 uM after 15 mins by mitochondrial thiol oxidation assay. The class given is functional. Put shortly:
as §2

The species named for assay [9] is Rattus norvegicus. Put plainly: Antioxidant activity in rat brain mitochondria assessed as inhibition of Ca2+/phosphate induced mitochondrial permeability transition at 25 to 50 uM by spectrophotometry. The class given is functional. Summed up: as §3
The species named for assay [10] is Rattus norvegicus. Put plainly: Antioxidant activity in rat liver mitochondria assessed as restoration of Ca2+/phosphate induced sulfhydryl group oxidation at 25 to 50 uM after 15 mins by mitochondrial thiol oxidation assay. The class given is functional. Put shortly: as §2
Assay [11] is filed under the species Rattus norvegicus. Put plainly: Antioxidant activity in rat liver mitochondria assessed as inhibition of Ca2+/phosphate induced mitochondrial swelling at 25 uM by spectrophotometry. The class given is functional. Put shortly: as §3
Assay [12] has as its system Rattus norvegicus. The assay can be described thus: Antinociceptive activity in Sprague-Dawley rat assessed as basal tail flick latency at 1 mg/kg, sc by radiant heat tail flick test. Format: functional, organism-based. Also noted: dose 1 mg/kg. Summed up:
as §4
In general terms: In hot-plate and tail-flick tests a longer latency is read as antinociception.

The results in this text go back to ChEMBL document CHEMBL2321800, “Design and synthesis of new bifunctional sigma-1 selective ligands with antioxidant activity” (J Med Chem, 2013).

For orientation: Ki means a measure of affinity in units of concentration, obtained from inhibition or displacement. Read a low Ki as higher affinity.

The source made the active and inactive calls.

Regarding `O=C(CCCCC1CCSS1)N1CCN(CCc2ccccc2)CC1` (stereo not given), the figures for the inhibitory constant (Ki) in assay [1] and in [2] were 209 nM and 8.4 nM, respectively. In addition, in the assay listed under Cavia porcellus, the Ratio Ki came to 24.8.

With `OC[C@@H](O)[C@@H](S)CS`, the outcome in the assay listed under Rattus norvegicus [3] and in the assay filed under Rattus norvegicus [5] was Active. The inhibition result in the assay filed under Rattus norvegicus [4] is “inactive”. In addition, the inhibition result in the assay listed under Rattus norvegicus [6] was “Active”.

Regarding `O=C(CCCCC1CCSS1)OC1CCN(CCCc2ccccc2)CC1` (stereo not given), the values for the Ki in assay [1] and in assay [2] were 101 nM and 25.7 nM, respectively. In addition, in the assay filed under Cavia porcellus, the Ratio Ki was 3.9.

As to `O=C(CCCCC1CCSS1)N1CCN(C2CCCCC2)CC1` (stereo not given), the Ki in assay [1] was 11.2 nM; in assay [2], 0.4 nM. Moreover, in the assay filed under Cavia porcellus, the Ratio Ki came out at 28.

Regarding `O=C(CCCCC1CCSS1)N1CCN(CCCc2ccccc2)CC1` (stereo not given), the Ki in [1] was 91.6 nM; in [2] it was 10 nM. The Ratio Ki in the assay filed under Cavia porcellus worked out at 9.16.

Regarding `CN1CCN(C(=O)CCCCC2CCSS2)CC1` (stereo not given), the Ki in assay [1] came out at 21000 nM; in [2], 115 nM. Moreover, the Ratio Ki in the assay filed under Cavia porcellus stood at 183.

In the case of `O=C(CCCCC1CCSS1)N1CCN(Cc2ccccc2)CC1` (stereo not given), the Ki in assay [1] turned out to be 637 nM; in [2], 1.8 nM. The Ratio Ki in the assay filed under Cavia porcellus was 354.

Turning to `O=C(CCCCC1CCSS1)OC1CCN(CCc2ccccc2)CC1` (stereo not given), the results for the Ki in assay [1] and in assay [2] were 160 nM and 13.5 nM, respectively. The Ratio Ki in the assay listed under Cavia porcellus is 11.8.

Consider `O=C(CCCCC1CCSS1)OC1CCN(Cc2ccccc2)CC1` (stereo not given), for which the outcome in the assay on Rattus norvegicus [7], in the assay listed under Rattus norvegicus [8] and in the assay filed under Rattus norvegicus [10] was Active. The inhibition entry in the assay listed under Rattus norvegicus [9], in the assay filed under Rattus norvegicus [6] and in the assay listed under Rattus norvegicus [11] was “Active” throughout. In addition, the result with Rattus norvegicus [12] was inactive. Besides, the Ki in [1] amounted to 2300 nM; in assay [2], 5.56 nM. In the assay listed under Cavia porcellus, the Ratio Ki turned out to be 414.

As for `O=C(CCCCC1CCSS1)OC1CCN(CC2CCCCC2)CC1` (stereo not given), the inhibitory constant (Ki) stood at 14 nM in assay [1] and 1.14 nM in [2]. For the same molecule, the Ratio Ki in the assay listed under Cavia porcellus worked out at 12.3.

On to `Nc1ncnc2c1ncn2[C@@H]1O[C@H](COP(=O)(O)OP(=O)(O)O)[C@@H](O)[C@H]1O`, for which the inhibition result in the assay listed under Rattus norvegicus [4] and in the assay filed under Rattus norvegicus [6] was “Active” each time.
